Bioassay records (PubChem BioAssay)
NPY-Y2 antag: NPY-Y2 (human) receptor antagonism; P49146; NPY-Y2 expressing cells, antagonist mode; inhibition, % at 2.7 µM; hit rate 0.99% among 140,000; AID 793; in the data active = inhibition above about 17%;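 note: 0% = vehicle with agonist challenge and 100% = reference antagonist with challenge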
Target sequence (P49146 whole entry, looked up): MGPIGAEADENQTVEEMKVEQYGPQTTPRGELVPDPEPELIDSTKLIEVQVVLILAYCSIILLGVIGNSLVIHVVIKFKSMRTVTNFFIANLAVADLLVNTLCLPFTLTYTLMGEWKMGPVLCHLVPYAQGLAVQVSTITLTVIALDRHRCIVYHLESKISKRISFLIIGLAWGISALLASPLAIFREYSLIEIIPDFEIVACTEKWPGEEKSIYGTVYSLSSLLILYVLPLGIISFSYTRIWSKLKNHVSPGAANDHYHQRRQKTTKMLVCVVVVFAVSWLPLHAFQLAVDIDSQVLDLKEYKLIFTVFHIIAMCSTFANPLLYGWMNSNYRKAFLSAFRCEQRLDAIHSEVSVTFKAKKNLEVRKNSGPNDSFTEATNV
NPY1 pot ag: potentiators or agonists of human neuropeptide Y receptor Y1. P25929. NPY-Y1 expressing cells, potentiator/agonist activation. activation, % at 3.6 µM. hit rate 0.37% among 220,000. AID 1304; in the data active = activation above about 33%, passing the limit was not always enough;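 note: cells stimulated with NPY at EC10 then isoproterenol at EC100; 0% = low agonist plus stimulus and 100% = saturating agonist plus stimulus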
Target sequence (P25929 whole entry, looked up): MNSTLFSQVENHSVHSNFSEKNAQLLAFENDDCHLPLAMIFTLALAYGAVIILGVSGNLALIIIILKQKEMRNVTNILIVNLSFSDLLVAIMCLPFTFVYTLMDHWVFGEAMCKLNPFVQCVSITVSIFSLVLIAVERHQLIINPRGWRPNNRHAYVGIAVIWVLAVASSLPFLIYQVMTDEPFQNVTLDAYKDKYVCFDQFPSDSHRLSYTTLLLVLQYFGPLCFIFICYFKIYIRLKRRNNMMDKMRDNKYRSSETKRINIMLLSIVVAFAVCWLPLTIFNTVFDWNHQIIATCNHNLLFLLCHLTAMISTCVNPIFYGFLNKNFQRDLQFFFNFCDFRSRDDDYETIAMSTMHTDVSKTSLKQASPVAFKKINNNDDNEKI
NPY-Y2 PAM-ag: potentiators or agonists of human neuropeptide Y receptor Y2; P49146; cells expressing NPY-Y2, potentiator/agonist read-out; activation, % at 3.6 µM; hit rate 0.45% among 220,000; in the data active = activation above about 27%;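 note: cells stimulated with NPY near EC25 plus isoproterenol at EC100; 0% = vehicle plus submaximal agonist and 100% = vehicle plus saturating agonist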
NPY Y1 blocker: antagonists of human neuropeptide Y receptor Y1 | hit rate 1% among 200,000 | AID 1040 | inhibition, % at 3.6 µM | HEK293-CNG Y1 cells, membrane potential fluorescence; NPY at EC95, then isoproterenol | P25929;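 active = inhibition above the campaign mean inhibition of all tested compounds plus 3 SD, cut at about 20% in these data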;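 note: 0% = DMSO wells given NPY plus isoproterenol and 100% = isoproterenol alone without NPY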
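Material: HEK293 cells co-expressing NPY Y1 receptor and cyclic-nucleotide gated channel. Timing: compound incubation 1 h at room temperature, readout 45 min post-stimulation. Signal: fluorescence, membrane potential probe.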
NPY-Y1 pot conf: human NPY-Y1 potentiation or agonism, confirmation | shares compounds with NPY1 pot ag | AID 1546 | activation, % at 3.6 µM | cell-based NPY-Y1 potentiator/agonist assay | hit rate 20% among 280; in the data active = activation above about 45%;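 note: cells challenged with NPY at its EC10 plus isoproterenol stimulus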
NPY-Y2 counter: NPY-Y2 potentiation or agonism as NPY-Y1 counter-screen; shares compounds with NPY1 pot ag; HEK293-CNG cells, membrane-potential fluorescence (FLIPR), 1536-well; activation, % at 3.6 µM; hit rate 20% among 280; in the data active = activation above about 33%
NPY-Y1 ag: human NPY-Y1 agonism as potentiator counter-screen; hit rate 50% among 280; AID 1697; HEK293 Y1-CNGC, membrane potential fluorescence, agonist mode; shares compounds with NPY1 pot ag; activation, % at 3.6 µM;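 active = percent activation above the mean of DMSO-only control wells plus 3 SD of those wells, cut at about 18% in these data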;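 note: cells challenged with isoproterenol plus Ro 20-1724 with no NPY in test wells; Y1 agonism lowers isoproterenol-driven cAMP and reduces probe fluorescence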
NPY-Y2 agonist: activates human NPY-Y2, counter-screen for NPY-Y1 hits | shares compounds with NPY1 pot ag | HEK293 Y2-CNGC, membrane potential fluorescence, agonist mode | activation, % at 3.6 µM | hit rate 67% among 280 | AID 1698;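 active = activation above the solvent-only control wells' mean plus 3 SD, cut at about 11% in these data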;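 note: 0% = DMSO with isoproterenol and 100% = 40 nM NPY maximal response; agonism lowers cAMP so well fluorescence drops in active wells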
CNGC inh 2: blocks cyclic nucleotide gated channel in NPY-Y1 counter-screen | hit rate 42% among 280 | HEK293-CNG parental, isoproterenol cAMP, membrane potential fluorescence | shares compounds with NPY1 pot ag | inhibition, % at 3.6 µM;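 active = inhibition above the mean of stimulated solvent-only control wells plus 3 SD, cut at about 22% in these data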;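 note: 0% = isoproterenol-stimulated DMSO wells and 100% = unstimulated DMSO wells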
The depositor's hits bear a star; . = no result given. The list is not random: actives were taken first. Their share in the collection is about 1.8%.

SMILES | NPY-Y2 antag | NPY1 pot ag | NPY-Y2 PAM-ag | NPY Y1 blocker | NPY-Y1 pot conf | NPY-Y2 counter | NPY-Y1 ag | NPY-Y2 agonist | CNGC inh 2
CC(C)N=c1scc(-c2cccs2)n1/N=C/c1ccc(O)c(O)c1O | -1.2 | 52.2* | 20.6 | -4.2 | 50.8* | 39.2* | 52.9* | 25.9* | 21.0
C=C(C)CSc1nnc(-c2ccc(OC)c(OC)c2)n1N | 1.1 | 4.5 | -4.5 | 2.3 | . | . | . | . | .
COC(=O)CC1(C(=O)OC)Oc2ccc(Br)cc2C(=O)N1c1cc(Cl)c(Cl)cc1Cl (stereo unspecified) | . | 48.9* | 17.7 | . | 22.0 | 4.9 | 10.2 | 6.7 | 19.8
CCC(C(=O)NC(C)(C)C)N(C(=O)Cn1nnc(-c2ccccc2F)n1)c1cnc2ccccc2c1 (stereo unspecified) | . | 11.2 | 0.6 | -0.7 | . | . | . | . | .
CC(O)C1CCC2C3CC[C@H]4CC(O)CCC4(C)C3CC3(OCCO3)C12C (stereo partly specified) | -3.0 | 57.0* | 9.0 | 2.2 | 6.2 | 2.8 | -9.7 | 2.3 | 12.4
COC(=O)c1ccc(C)c(NC(=O)CCc2ccc(OC)cc2)c1 | 6.7 | 104.8* | 8.0 | 1.6 | -2.9 | -3.9 | -10.3 | -12.4 | -7.8
O=C(O)c1cccc(Cn2cc(Cl)cn2)c1 | 0.9 | -2.4 | -6.8 | 4.4 | . | . | . | . | .
O=C(COc1ccc(Cl)cc1Cl)NCCSc1ccc(Cl)cc1 | 7.1 | 91.1* | -33.2 | 18.1 | -36.0 | -22.9 | -20.9 | -0.9 | -26.1
O=C1C2C3c4ccccc4C(Br)(c4ccccc43)C2C(=O)N1c1ccccc1O (stereo unspecified) | -1.3 | 37.7* | 21.4 | -3.2 | 33.3 | 22.0 | 25.8* | 14.7* | 31.8*
COc1ccc(N=C2O/C(=C/c3sc(=S)n(CC4CCCO4)c3O)N=C2C#N)cc1 (stereo unspecified) | . | 52.8* | 20.7 | . | 42.2 | 44.8* | 21.8* | 48.1* | 11.7
COC(=O)CSc1ccc(S(=O)(=O)N2CCCCCC2)cc1[N+](=O)[O-] | . | 59.7* | 0.1 | -12.3 | 120.9* | 100.3* | 108.4* | 103.5* | 98.8*
Cc1c(Cl)cccc1NC(CC(=O)c1ccccc1)C(=O)O (stereo unspecified) | 3.3 | 6.6 | -9.2 | 0.9 | . | . | . | . | .
CCC(C)(C)n1nnnc1C(c1ccncc1)N1CCN(c2cccc(OC)c2)CC1 (stereo unspecified) | 4.2 | -13.8 | -3.1 | 12.7 | . | . | . | . | .
COc1ccccc1CN(Cc1cc2cc(C)ccc2[nH]c1=O)Cc1nnnn1CC1CCCO1 (stereo unspecified) | 5.1 | -11.3 | -5.4 | 5.5 | . | . | . | . | .
CCOC(=O)C1=C(CC)Nc2ccccc2N/C1=N\S(=O)(=O)c1cc(Br)ccc1Br | . | 32.8* | 15.5 | -2.2 | 7.1 | 5.7 | 4.0 | 1.2 | 7.1
CC(C)c1ccc(NC(=S)NNC(=O)C2CC2)cc1 | . | 4.6 | -17.9 | 9.8 | . | . | . | . | .
Cc1ccc(O)c(C(=O)c2cnc3c(c2)c(-c2ccc(F)cc2)c(C#N)c(=O)n3C)c1 | . | 42.2* | 8.8 | -4.4 | 61.3* | 54.6* | 49.3* | 53.6* | 34.1*
COCc1cc(C)nc(SCC[N+](C)(C)CC(=O)Nc2cccc(C(F)(F)F)c2)c1C#N | . | 54.2* | -5.6 | -4.0 | 22.4 | 12.1 | 16.0 | 6.1 | 3.6
Cc1cc(C)c2c(-n3cccc3)nn(C)c2n1 | 1.3 | 7.6 | 7.0 | -3.7 | . | . | . | . | .
COC(=O)COc1ccc(S(=O)(=O)NCCC2=CCCCC2)cc1Cl | 4.8 | 55.8* | 20.1 | 0.6 | 57.4* | 31.4 | 52.3* | 39.3* | 49.1*
Brc1ccc(Nc2nc(-c3cccnc3)cs2)cc1 | . | 37.4* | 27.9 | -11.0 | 42.3 | 31.1 | 43.2* | 38.1* | 34.1*
COc1ccc2cc(C3(C)NC(=O)NC3=O)ccc2c1 (stereo unspecified) | -0.7 | 67.8* | 7.5 | -7.5 | 0.3 | -4.8 | -6.0 | -3.2 | -8.0
COC(=O)c1ccc(/C=N/Nc2nc(N3CCCCC3)nc(N3CCCCC3)n2)cc1 | . | 71.9* | -12.7 | 4.0 | -20.8 | -14.6 | -26.6 | -15.9 | -12.6
O=C(COC(=O)c1ccc(NS(=O)(=O)c2cccs2)cc1O)Nc1nc2ccccc2s1 | . | 43.1* | 22.5 | -3.3 | 35.0 | 24.0 | 38.2* | 24.7* | 21.8*
COc1ccc(CNCc2ccco2)cc1OCc1ccccc1 | 8.8 | -12.2 | -0.4 | 8.0 | . | . | . | . | .
SMILES | NPY-Y2 antag | NPY1 pot ag | NPY-Y2 PAM-ag | NPY Y1 blocker | NPY-Y1 pot conf | NPY-Y2 counter | NPY-Y1 ag | NPY-Y2 agonist | CNGC inh 2
CCN(CC)S(=O)(=O)c1ccc(-c2nnc(SCC(C)=O)o2)cc1 | -0.8 | -14.1 | -4.8 | -2.7 | . | . | . | . | .
Cc1ccc(NCc2nnc(SCCN3CCCCC3)n2CC2CCCO2)cc1Cl (stereo unspecified) | 14.8 | 7.9 | -3.2 | 10.7 | . | . | . | . | .
COc1ccc(C2c3c(ncn(Cc4ccco4)c3=N)Oc3ccc4ccccc4c32)cc1 (stereo unspecified) | 14.5 | -8.7 | -9.9 | 18.1 | . | . | . | . | .
COc1cccc(/C=N/Nc2snc(SC)c2C#N)c1O | 0.8 | 49.7* | 8.4 | -0.9 | -4.6 | 4.1 | -1.8 | 18.0* | 5.6
O=C(CC1NCCc2ccccc21)Nc1ccc(Cl)cc1 (stereo unspecified) | . | 55.7* | -12.1 | 0.9 | -8.0 | -5.3 | -16.5 | -9.8 | -2.4
Cc1ccc(C23CC4CC(CC(CN)(C4)C2)C3)cc1 | . | 35.4* | 24.8 | 4.9 | 39.5 | 23.6 | 20.7* | 30.6* | 31.0*
COc1cc2ccnc(Cc3cccc(OC)c3OC)c2cc1OC | . | -25.9 | -10.3 | 12.9 | . | . | . | . | .
CC(C)(C)c1ccc(S(=O)(=O)NCCc2ccncc2)cc1 | -0.2 | 19.9 | 15.2 | -0.7 | . | . | . | . | .
Cc1cccc(NC(=O)CSc2nnc(-c3cnccn3)n2Cc2ccco2)c1 | 0.8 | 13.3 | -5.3 | 2.1 | . | . | . | . | .
COc1cccc(N2CCN(Cc3nnnn3C3CCCCC3)CC2)c1 | . | 16.2 | 5.2 | -0.9 | . | . | . | . | .
N#Cc1c(-c2ccccc2)c(-c2ccccc2)nn(CC(=O)NNC(=O)Nc2ccc(Cl)c(Cl)c2)c1=O | -1.3 | 38.4* | 5.2 | -10.2 | 43.1 | 27.6 | 34.4* | 32.2* | 32.3*
COc1ccc(C(=O)NC(CC(=O)O)c2cc([N+](=O)[O-])ccc2Cl)cc1 (stereo unspecified) | . | 20.2 | 19.9 | 5.4 | . | . | . | . | .
O=C(Nc1ccc2nc3ccccc3nc2c1)c1ccccc1 | 1.7 | -11.4 | 12.3 | 4.7 | . | . | . | . | .
Cc1cc(NC(=O)CSc2nnc3c(C)cc4cc(C)c(C)cc4n23)no1 | -0.8 | -2.1 | -9.0 | -3.3 | . | . | . | . | .
O=C(COC(=O)c1ccc(NS(=O)(=O)c2cccs2)cc1O)NCc1ccccc1 | . | 3.1 | -8.7 | 0.6 | . | . | . | . | .
COc1ccc(/C=N/Nc2nc(N3CCCC3)nc(N3CCCC3)n2)cc1 | -2.5 | -5.3 | -3.7 | 7.6 | . | . | . | . | .
